These compounds were tested against Sonic hedgehog protein (Mus musculus, UniProt Q62226) (assay: Inhibition of SHH in mouse Shh-Light2 cells after 48 hrs by Gli1 reporter gene assay in presence of SAG).
Procedure, shortened: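 Shh-Light II cells co-treated with the Hh activator SAG and inhibitor for 48 h. Cells washed with PBS and lysed, then firefly and constitutive Renilla luminescence read by dual-luciferase assay. IC50 from firefly/Renilla RLU/s plotted against concentration, Hill-slope non-linear regression. Highest concentration 5000 nM. 2–4 independent experiments, each in technical triplicate.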

Point of comparison: `COc1ccc(C(=O)Nc2ccc(Cl)c(-c3nc4ccccc4[nH]3)c2)cc1` [N-(3-(1H-Benzo[d]imidazol-2-yl)-4-chlorophenyl)-4-methoxybenzamide], IC50 117 nM. Against it:
- CC1=C2C[C@H]3[C@@H](CC=C4C[C@@H](O)CC[C@@]43C)[C@@H]2CC[C@]12O[C@@H]1C[C@H](C)CN[C@H]1[C@H]2C — 11-fold higher, 1310 nM
- COc1ccccc1C(=O)Nc1ccc(Cl)c(-c2nc3ccccc3[nH]2)c1 [N-(3-(1H-Benzo[d]imidazol-2-yl)-4-chlorophenyl)-2-methoxybenzamide] — 7.5-fold higher, 876 nM
- CCOc1cc(C(=O)Nc2ccc(Cl)c(-c3nc4ccccc4[nH]3)c2)cc(OCC)c1OCC [N-(3-(1H-Benzo[d]imidazol-2-yl)-4-chlorophenyl)-3,4,5-triethoxybenzamide] — within 1.5-fold, 97.9 nM
- COc1cc(C(=O)Nc2ccc(Cl)c(-c3nc4ccccc4[nH]3)c2)cc(OC)c1OC [N-(3-(1H-Benzo[d]imidazol-2-yl)-4-chlorophenyl)-3,4,5-trimethoxybenzamide] — within 1.5-fold, 79.8 nM
- O=C(Nc1ccc(Cl)c(-c2nc3ccccc3[nH]2)c1)c1cccc(C(F)(F)F)c1 [N-(3-(1H-Benzo[d]imidazol-2-yl)-4-chlorophenyl)-3-(trifluoromethyl)benzamide] — within 1.5-fold, 119 nM
- CN(C)c1ccc(C(=O)Nc2ccc(Cl)c(-c3nc4ccccc4[nH]3)c2)cc1 [N-(3-(1H-Benzo[d]imidazol-2-yl)-4-chlorophenyl)-4-(dimethylamino)benzamide] — 1.6-fold higher, 190 nM
- O=C(Nc1ccc(Cl)c(-c2nc3ccccc3[nH]2)c1)c1ccc(Cl)cc1 [N-(3-(1H-Benzo[d]imidazol-2-yl)-4-chlorophenyl)-4-chlorobenzamide] — 1.9-fold higher, 224 nM
- N#Cc1ccc(C(=O)Nc2ccc(Cl)c(-c3nc4ccccc4[nH]3)c2)cc1 [N-(3-(1H-Benzo[d]imidazol-2-yl)-4-chlorophenyl)-4-cyanobenzamide] — 1.6-fold higher, 185 nM
- O=C(Nc1ccc(Cl)c(-c2nc3ccccc3[nH]2)c1)c1ccc(F)cc1 [N-(3-(1H-Benzo[d]imidazol-2-yl)-4-chlorophenyl)-4-fluorobenzamide] — 2.1-fold higher, 251 nM
- O=C(Nc1ccc(Cl)c(-c2nc3ccccc3[nH]2)c1)c1ccccc1 [N-(3-(1H-Benzo[d]imidazol-2-yl)-4-chlorophenyl)-benzamide] — within 1.5-fold, 163 nM
- CCOc1cc(C(=O)Nc2cccc(-c3nc4ccccc4[nH]3)c2)cc(OCC)c1OCC [N-(3-(1H-Benzo[d]imidazol-2-yl)phenyl)-3,4,5-triethoxybenzamide] — 11-fold higher, 1320 nM

Reference: BindingDB's records for doi:10.1016/j.bmc.2009.06.008 (University of Leipzig, 2009)
